According to ChEMBL document CHEMBL4145471, “New 1,5 and 2,5-disubstituted tetrazoles-dependent activity towards surface barrier of Candida albicans” (Eur J Med Chem, 2018):
Converted amounts (≈) assume the structure as drawn.

Assays:
Format in all cases: functional
Candida albicans [1] = assay: Ratio of MIC for Candida albicans ATCC 90028 in presence of ergosterol to MIC for Candida albicans ATCC 90028 in absence of ergosterol
Procedure, shortened: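 MICs per modified M27-A3 in RPMI with or without ergosterol (final 400 µg/mL, dissolved in 10% DMSO/1% Tween 80 with heating). Inoculum 10³ CFU/mL; tetrazoles and itraconazole tested at 512–1 µg/mL, amphotericin B at 125–0.24 µg/mL. Plates were incubated at 35°C and read at 72 h; MIC was the lowest concentration with no visible growth. Run in triplicate on three days, geometric means.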

Candida albicans [2] = assay: Antifungal activity against Candida albicans ATCC 90028 after 72 hrs in presence of ergosterol by M27-A3 microdilution method; conditions: ATCC 90028, 72 h
Procedure, shortened: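 Ergosterol-modified M27-A3 assay. Compounds at 512-1 µg/mL serially diluted in RPMI; the 10^3 CFU/mL inoculum is made in RPMI with ergosterol (dissolved in 10% DMSO/1% Tween 80, heated), giving 400 µg/mL ergosterol in the wells. Itraconazole and amphotericin B serve as controls. Plates at 35°C, read after 72 h. MIC is the lowest concentration without visible growth; triplicate on three days, geometric means.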

Candida albicans [3] = assay: Antifungal activity against Candida albicans ATCC 90028 at 0.5 ug/ml after 18 hrs relative to control
Procedure, shortened: (§1)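 Planktonic broth microdilution per M27-A3 in MOPS-buffered RPMI 1640 (pH 7.0), final inoculum 1.8×10^3 cells/mL, compounds 0.0313–16 µg/mL from 1600 µg/mL stocks in ethanol or DMSO. Incubated at 35°C without agitation; OD405 read at 18 and 48 h. % inhibition was derived from test, sterility (no inoculum) and solvent growth-control wells. Amphotericin B at 0.5 µg/mL served as the 100% control.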

Candida albicans [4] = assay: Antifungal activity against Candida albicans ATCC 90028 at 0.5 ug/ml after 48 hrs relative to control; procedure, shortened: as §1
Candida albicans [5] = assay: Antifungal activity against Candida albicans ATCC 90028 after 72 hrs by M27-A3 microdilution method; conditions: ATCC 90028, 72 h
Candida albicans [6] = assay: Antifungal activity against Candida albicans ATCC 90028 after 48 hrs by M27-A3 microdilution method; conditions: ATCC 90028, 48 h
Candida albicans [7] = assay: Antifungal activity against Candida albicans ATCC 90028 at 0.25 ug/ml after 18 hrs relative to control
Procedure, shortened: (§2)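 Fluconazole (water stock, diluted in RPMI 1640) tested by CLSI M27-A3 broth microdilution against C. albicans ATCC 90028. Inoculum 1.8×10^3 cells/mL in RPMI 1640 buffered with MOPS, pH 7.0. Incubation at 35°C without agitation, read at 18 and 48 h. Growth by OD405 and visually; inhibition % calculated against solvent growth-control wells after subtracting sterility-control wells.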

Candida albicans [8] = assay: Antifungal activity against Candida albicans ATCC 90028 at 0.0313 ug/ml after 18 hrs relative to control
Candida albicans [9] = assay: Antifungal activity against Candida albicans ATCC 90028 at 0.125 ug/ml after 48 hrs relative to control; procedure, shortened: as §1
Candida albicans [10] = assay: Antifungal activity against Candida albicans ATCC 90028 at 2 ug/ml after 48 hrs relative to control; procedure, shortened: as §1
Candida albicans [11] = assay: Antifungal activity against Candida albicans ATCC 90028 at 0.0313 ug/ml after 48 hrs relative to control
Candida albicans [12] = assay: Antifungal activity against Candida albicans ATCC 90028 at 4 ug/ml after 48 hrs relative to control; procedure, shortened: as §1
Candida albicans [13] = assay: Antifungal activity against Candida albicans ATCC 90028 at 2 ug/ml after 18 hrs relative to control; procedure, shortened: as §1
Candida albicans [14] = assay: Antifungal activity against Candida albicans ATCC 90028 at 1 ug/ml after 18 hrs relative to control; procedure, shortened: as §1
Candida albicans [15] = assay: Antifungal activity against Candida albicans ATCC 90028 at 0.0625 ug/ml after 18 hrs relative to control
Candida albicans [16] = assay: Antifungal activity against Candida albicans ATCC 90028 at 16 ug/ml after 48 hrs relative to control; procedure, shortened: as §1
Candida albicans [17] = assay: Antifungal activity against Candida albicans ATCC 90028 at 1 ug/ml after 48 hrs relative to control; procedure, shortened: as §1
Candida albicans [18] = assay: Antifungal activity against Candida albicans ATCC 90028 at 0.125 ug/ml after 18 hrs relative to control; procedure, shortened: as §1
Candida albicans [19] = assay: Antifungal activity against Candida albicans ATCC 90028 at 0.0625 ug/ml after 48 hrs relative to control; procedure, shortened: as §1
Candida albicans [20] = assay: Antifungal activity against Candida albicans ATCC 90028 at 8 ug/ml after 18 hrs relative to control; procedure, shortened: as §1
Candida albicans [21] = assay: Antifungal activity against Candida albicans ATCC 90028 at 16 ug/ml after 18 hrs relative to control; procedure, shortened: as §1
Candida albicans [22] = assay: Antifungal activity against Candida albicans ATCC 90028 at 0.25 ug/ml after 48 hrs relative to control; procedure, shortened: as §2
Candida albicans [23] = assay: Antifungal activity against Candida albicans ATCC 90028 at 8 ug/ml after 48 hrs relative to control; procedure, shortened: as §1
Candida albicans [24] = assay: Fungicidal activity against Candida albicans ATCC 90028 at 16 ug/ml after 48 hrs by M27-A3 microdilution method
Procedure, shortened: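 After 48 h at 35°C in M27-A3 microdilution plates (compound at 16 µg/mL), 50 µL aliquots from treated and solvent-control wells were diluted 10^4 in PBS and plated on drug-free Sabouraud dextrose agar, then incubated 48 h at 35°C. Reduction R = lg CFU/mL control − lg CFU/mL treated; R ≥ 3 defined as fungicidal.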

Candida albicans [25] = assay: Antifungal activity against Candida albicans ATCC 90028 at 4 ug/ml after 18 hrs relative to control; procedure, shortened: as §1

Row | Compound | Activity (Candida albicans [3]) | Activity (Candida albicans [4]) | Activity (Candida albicans [7]) | Activity (Candida albicans [8]) | Activity (Candida albicans [9]) | Activity (Candida albicans [10]) | Activity (Candida albicans [11]) | Activity (Candida albicans [12]) | Activity (Candida albicans [13]) | Activity (Candida albicans [14]) | Activity (Candida albicans [15]) | Activity (Candida albicans [16]) | Activity (Candida albicans [17]) | Activity (Candida albicans [18]) | Activity (Candida albicans [19]) | Activity (Candida albicans [20]) | Activity (Candida albicans [21]) | Activity (Candida albicans [22]) | Activity (Candida albicans [23]) | Activity (Candida albicans [24]) | also measured
1 | CCC(C)n1ncn(-c2ccc(N3CCN(c4ccc(OCC5COC(Cn6cncn6)(c6ccc(Cl)cc6Cl)O5)cc4)CC3)cc2)c1=O (stereo not given) [ITRACONAZOLE] |  |  |  |  |  |  |  |  |  |  |  |  |  |  |  |  |  |  |  |  | Ratio (Candida albicans [1]): 2
2 | C[C@@H]1[C@H](O)[C@@H](C)/C=C/C=C/C=C/C=C/C=C/C=C/C=C/[C@H](O[C@@H]2O[C@H](C)[C@@H](O)[C@H](N)[C@@H]2O)C[C@@H]2O[C@](O)(C[C@@H](O)C[C@@H](O)[C@H](O)CC[C@@H](O)C[C@@H](O)CC(=O)O[C@H]1C)C[C@H](O)[C@H]2C(=O)O [AMPHOTERICIN B] | 100% | 100% |  |  |  |  |  |  |  |  |  |  |  |  |  |  |  |  |  |  | MIC (Candida albicans [2]): 0.24 µg/mL; MIC (Candida albicans [5]): 0.03 µg/mL (≈ 0.0325 µM)
3 | OC(Cn1cncn1)(Cn1cncn1)c1ccc(F)cc1F [FLUCONAZOLE] |  |  |  |  |  |  |  |  |  |  |  |  |  |  |  |  |  |  |  |  | MIC (Candida albicans [6]): 0.25 µg/mL (≈ 0.816 µM)
4 | ClCCCn1nnc(-c2ccccc2)n1 | 99.1% | 99.16% | 98.55% | 99.51% | 99.19% | 99.57% | 99.38% | 99.29% | 99.25% | 62.02% | 99.99% | 99.22% | 97.6% | 99.65% | 99.76% | 99.54% | 99.36% | 99.16% | 99.63% | -0.23 log10CFU/ml | Activity (Candida albicans [25]): 99.53%
5 | CCOC(=O)CCn1nnc(-c2ccc(C)cc2)n1 | 99.07% | 99.16% | 98.38% | 99.31% | 98.72% | 98.95% | 98.81% | 98.95% | 98.19% | 45.15% | 99.51% | 99.37% | 96.34% | 99.76% | 98.79% | 99.61% | 99.98% | 98.95% | 99.14% | -0.23 log10CFU/ml | Activity (Candida albicans [25]): 98.99%
6 | ClCCCn1nnnc1-c1ccccc1 | 97.53% | 98.82% | 94.68% | 99.65% | 99.16% | 97.23% | 99.02% | 98.9% | 95.82% | 96.69% | 99.45% | 99.05% | 98.8% | 98.12% | 99.12% | 98.57% | 98.95% | 98.19% | 98.81% | -0.18 log10CFU/ml | Activity (Candida albicans [25]): 98.66%
7 | CCOC(=O)CCn1nnc(-c2ccc(Cl)cc2)n1 | 98.32% | 99% | 99.95% | 99.32% | 98.85% | 99.12% | 99.14% | 99.07% | 99.74% | 84.36% | 99.88% | 98.78% | 98.78% | 99.92% | 98.8% | 97.97% | 100% | 98.87% | 98.86% | 0.29 log10CFU/ml | Activity (Candida albicans [25]): 99.85%
